The values that follow come from ChEMBL document CHEMBL1142348, “beta-N-Biaryl ether sulfonamide hydroxamates as potent gelatinase inhibitors: part 1. Design, synthesis, and lead identification” (Bioorg Med Chem Lett, 2008).

pIC50: −log10 of the molar value. ≈ marks a conversion by molar mass, not a printed value.

Data set [1] addresses T1, 72 kDa type IV collagenase (Homo sapiens, UniProt P08253). The data set can be described thus: Inhibition of full length MMP2.
Target sequence in this assay (P08253 whole entry, the tested form may be a part): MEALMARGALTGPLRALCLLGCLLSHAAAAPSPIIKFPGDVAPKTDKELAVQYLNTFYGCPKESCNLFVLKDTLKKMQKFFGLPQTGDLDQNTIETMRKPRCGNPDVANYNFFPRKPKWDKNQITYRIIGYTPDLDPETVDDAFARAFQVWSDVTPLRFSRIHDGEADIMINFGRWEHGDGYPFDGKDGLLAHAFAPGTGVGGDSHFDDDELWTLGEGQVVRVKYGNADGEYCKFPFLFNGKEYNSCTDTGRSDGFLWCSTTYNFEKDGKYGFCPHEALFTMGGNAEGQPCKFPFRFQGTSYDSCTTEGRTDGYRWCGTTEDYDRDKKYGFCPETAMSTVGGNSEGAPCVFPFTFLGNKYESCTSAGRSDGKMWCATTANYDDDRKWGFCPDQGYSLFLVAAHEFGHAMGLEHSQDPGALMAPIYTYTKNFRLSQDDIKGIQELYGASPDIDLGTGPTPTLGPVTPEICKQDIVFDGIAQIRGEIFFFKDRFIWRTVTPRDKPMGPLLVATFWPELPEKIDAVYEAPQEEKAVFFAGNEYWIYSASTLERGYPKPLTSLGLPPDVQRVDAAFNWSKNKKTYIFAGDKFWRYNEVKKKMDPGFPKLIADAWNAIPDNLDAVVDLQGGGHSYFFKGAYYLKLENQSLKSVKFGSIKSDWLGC
Data set [2] concerns the target T2, Matrix metalloproteinase-9 (Homo sapiens, UniProt P14780). The data set can be described thus: Inhibition of catalytic domain MMP9. The method, boiled down:
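Peptide-cleavage FRET assay using MMP-1 and -9 catalytic domains or full-length MMP-2, each titrated to give linear velocity. Enzyme was preincubated with inhibitor for 1 h at room temperature in 50 mM Hepes pH 7.4, 10 mM CaCl2, 0.05% Brij-35, final DMSO 0.04%. Eu/QSY7-labelled peptide substrate was then added for 15 min at room temperature, and liberated Eu fluorescence was read.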

A further data set concerns the target T3, Interstitial collagenase (Homo sapiens, UniProt P03956).
T3 sequence (P03956 whole entry): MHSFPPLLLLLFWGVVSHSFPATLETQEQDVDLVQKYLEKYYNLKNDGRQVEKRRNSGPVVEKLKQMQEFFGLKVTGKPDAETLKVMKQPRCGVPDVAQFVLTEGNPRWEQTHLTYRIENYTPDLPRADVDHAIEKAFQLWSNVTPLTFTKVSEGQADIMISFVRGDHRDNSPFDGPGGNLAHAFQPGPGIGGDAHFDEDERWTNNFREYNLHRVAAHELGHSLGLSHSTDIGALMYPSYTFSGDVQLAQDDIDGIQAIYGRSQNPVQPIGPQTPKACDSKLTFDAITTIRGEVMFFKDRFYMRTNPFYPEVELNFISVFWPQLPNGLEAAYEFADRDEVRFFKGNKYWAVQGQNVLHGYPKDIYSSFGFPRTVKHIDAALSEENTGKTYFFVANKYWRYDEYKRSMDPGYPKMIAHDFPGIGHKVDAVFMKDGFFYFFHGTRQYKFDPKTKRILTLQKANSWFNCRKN
The data set can be described thus: Inhibition of catalytic domain MMP1.

A short description of data set [3]: Selectivity ratio, IC50 for full length MMP2 to IC50 for catalytic domain MMP9. The method, boiled down: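 Full-length MMP-2 and MMP-9 catalytic domain, each titrated for linear velocity, in 50 mM Hepes pH 7.4, 10 mM CaCl2, 0.05% Brij-35. Preincubated 1 h at room temperature with compound dilutions (final DMSO 0.04%). Eu/QSY7-quenched peptide substrate added for 15 min at room temperature; cleavage read as Eu fluorescence. Triplicate 16-point curves, nonlinear regression; ratio is MMP-2 IC50/MMP-9 IC50.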

Data set [4] deals with T1, 72 kDa type IV collagenase. Put plainly: Inhibition of full length MMP2 at 10 uM.
Target sequence in this assay (P08253 110-660 limits assumed): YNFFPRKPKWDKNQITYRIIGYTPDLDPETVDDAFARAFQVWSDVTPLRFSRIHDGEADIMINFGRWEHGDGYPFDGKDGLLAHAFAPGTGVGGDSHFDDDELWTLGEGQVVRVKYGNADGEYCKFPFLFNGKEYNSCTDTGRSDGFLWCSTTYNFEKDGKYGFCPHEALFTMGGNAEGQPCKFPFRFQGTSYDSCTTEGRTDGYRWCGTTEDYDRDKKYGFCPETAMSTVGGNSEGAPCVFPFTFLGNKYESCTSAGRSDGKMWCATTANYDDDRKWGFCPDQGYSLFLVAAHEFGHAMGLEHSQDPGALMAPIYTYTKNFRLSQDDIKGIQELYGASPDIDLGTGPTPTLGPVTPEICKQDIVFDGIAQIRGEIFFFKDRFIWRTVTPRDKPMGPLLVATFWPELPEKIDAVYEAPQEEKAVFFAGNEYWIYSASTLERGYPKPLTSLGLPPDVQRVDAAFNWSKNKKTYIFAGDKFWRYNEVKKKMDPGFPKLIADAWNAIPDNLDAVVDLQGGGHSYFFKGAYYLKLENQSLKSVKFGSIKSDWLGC
In data set [5] the target is T2, Matrix metalloproteinase-9. Put plainly: Inhibition of MMP9 catalytic domain at 10 uM.
The nature of data set [6]: Cmax in rat at 0.5 mg/kg, iv. The data set is classed as ADME, organism-based. Also on record: dose 0.5 mg/kg, route intravenous. The following applies: in vivo. The essentials:
(§1)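 Rats, n=4 per group, single intravenous dose of 0.5 mg/kg. Plasma Cmax was taken at t = 5 min. Apparent elimination half-life, AUC, steady-state volume of distribution and clearance were derived from the plasma profile. Values are means of the 4 animals.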

Data set [7] is described as follows: Half life in rat at 0.5 mg/kg, iv. Type of data set: ADME, organism-based. Also on record: dose 0.5 mg/kg, route intravenous. Particulars: in vivo. The essentials:
as §1

Data set [8] is described as follows: AUC in rat at 0.5 mg/kg, iv. Set-up: dose 0.5 mg/kg, route intravenous. Particulars: plasma. Type of data set: ADME, organism-based. The method, boiled down:
as §1

Data set [9] can be described thus: Volume of distribution in rat at steady state at 0.5 mg/kg, iv. Type of data set: ADME, organism-based. Set-up: dose 0.5 mg/kg, route intravenous. Particulars: in vivo, read-out: Vdss. The method, boiled down:
as §1

A short description of data set [10]: Clearance in rat at 0.5 mg/kg, iv. Type of data set: ADME, organism-based. Set-up: dose 0.5 mg/kg, route intravenous. Particulars: in vivo. The essentials:
as §1

A short description of data set [11]: Solubility in water at pH 7. Type of data set: physicochemical.
Data set [12] can be described thus: Solubility in water at pH 2. The data set is classed as physicochemical.
The nature of data set [13]: Stability in human liver microsomes.
Data set [14] in a line: Stability in rat liver microsomes. Background: Liver microsomes are vesicles of endoplasmic reticulum, rich in cytochrome P450 enzymes.

T2 sequence (P14780 whole entry, the tested form may be a part): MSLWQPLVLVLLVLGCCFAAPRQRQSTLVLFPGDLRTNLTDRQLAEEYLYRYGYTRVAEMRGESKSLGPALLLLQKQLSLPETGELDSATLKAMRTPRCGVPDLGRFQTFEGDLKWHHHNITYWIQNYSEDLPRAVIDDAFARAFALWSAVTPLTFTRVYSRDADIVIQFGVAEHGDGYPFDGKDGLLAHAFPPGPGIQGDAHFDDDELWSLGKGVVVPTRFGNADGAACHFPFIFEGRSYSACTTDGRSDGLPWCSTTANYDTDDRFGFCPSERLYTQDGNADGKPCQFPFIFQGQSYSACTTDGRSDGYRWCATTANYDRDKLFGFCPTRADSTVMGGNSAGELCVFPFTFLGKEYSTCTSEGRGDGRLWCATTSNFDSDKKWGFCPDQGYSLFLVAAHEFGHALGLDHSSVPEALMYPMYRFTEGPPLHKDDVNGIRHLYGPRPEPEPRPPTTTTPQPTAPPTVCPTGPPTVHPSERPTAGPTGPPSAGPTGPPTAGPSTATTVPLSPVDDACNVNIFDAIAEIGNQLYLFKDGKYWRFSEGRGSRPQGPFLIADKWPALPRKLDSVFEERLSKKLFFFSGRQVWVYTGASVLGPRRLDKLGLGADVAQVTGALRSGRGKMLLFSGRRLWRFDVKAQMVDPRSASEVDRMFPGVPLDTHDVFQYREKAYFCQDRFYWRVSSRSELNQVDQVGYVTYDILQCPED

For `Cc1ccc(Oc2ccc(N(CC(=O)NO)S(C)(=O)=O)cc2)cc1`, the figures for the negative logarithm of the IC50 (pIC50) in [1] and in data set [2] were 7.14 and 7.51, respectively.
Take `CS(=O)(=O)N(C[C@H](O)C(=O)NO)c1ccc(OCc2ccc(F)cc2)cc1`: the pIC50 was below 5.00 at Interstitial collagenase, 5.64 in data set [1] and 5.32 in data set [2]. In data set [3], the Ratio IC50 is 0.5.
For the compound `CC(C)C(=O)N(C[C@H](O)C(=O)NO)c1ccc(Oc2ccc(Cl)cc2)cc1`, the pIC50 in data set [1] is 6.54; in data set [2], 6.62.
As for `CS(=O)(=O)N(C[C@H](O)C(=O)NO)c1ccc(C#Cc2ccc(Cl)cc2)cc1`, the Ratio IC50 in data set [3] worked out at 1.2.
Take `Cc1ccc(Oc2ccc(N(C[C@H](O)C(=O)O)S(C)(=O)=O)cc2)cc1`: the inhibition in [4] and in [5] was below 10% in each case.
As to `CCS(=O)(=O)N(C[C@H](O)C(=O)NO)c1ccc(Oc2ccc(C)cc2)cc1`, the pIC50 was 6.85 in data set [1] and 7.55 in data set [2]. Also, the Ratio IC50 in data set [3] was 5.1.
As for `Cc1ccc(Sc2ccc(N(C[C@H](O)C(=O)NO)S(C)(=O)=O)cc2)cc1`, the pIC50 in data set [1] is 6.53; in data set [2], 7.27. Besides, the Ratio IC50 in [3] came to 5.5.
In the case of `Cc1ccc(Oc2ccc(N(C[C@H](O)C(=O)NO)S(=O)(=O)Cc3ccncc3)cc2)cc1`, in data set [3], the Ratio IC50 was 6.4.
In the case of `Cc1ccc(Oc2ccc(N(C[C@H](O)C(=O)NO)S(=O)(=O)Cc3ccccc3)cc2)cc1`, in data set [3], the Ratio IC50 was determined as 6.3.
Take `CCCS(=O)(=O)N(C[C@H](O)C(=O)NO)c1ccc(Oc2ccc(C)cc2)cc1`: the Ratio IC50 in data set [3] is 4.1.
Regarding `CS(=O)(=O)N(C[C@H](O)C(=O)NO)c1ccc(Sc2ccc(F)cc2)cc1`, the pIC50 in [1] was 6.55; in data set [2] it was 6.98. The Ratio IC50 in [3] came out at 2.7.
Regarding `CC(=O)N(C[C@H](O)C(=O)NO)c1ccc(Oc2ccc(Cl)cc2)cc1`, the pIC50 in [1] is 5.90; in [2], 6.03.
Taken in the same sequence, the figures for `CO[C@@H](CN(c1ccc(Oc2ccc(C)cc2)cc1)S(C)(=O)=O)C(=O)NO` were 7.44 and 8.42.
Take `CS(=O)(=O)N(C[C@H](O)C(=O)NO)c1ccc(Oc2ccc(C(F)(F)F)cc2)cc1`: the Ratio IC50 in data set [3] came to 9.9.
As to `Cc1ccc(Oc2ccc(N(C[C@H](O)C(=O)NO)S(=O)(=O)Cc3cccnc3)cc2)cc1`, in data set [3], the Ratio IC50 stood at 5.8.
As to `CS(=O)(=O)N(CC(=O)NO)c1ccc(Oc2ccccc2)cc1`, the pIC50 is below 5.00 against Interstitial collagenase, 6.83 in data set [1] and 6.42 in data set [2].
Consider `CS(=O)(=O)N(C[C@H](O)C(=O)NO)c1ccc(-c2ccccc2)cc1`, for which the inhibition in data set [4] came out at 87%; in [5], 79%.
`CS(=O)(=O)N(C[C@H](O)C(=O)NO)c1ccc(OCc2ccc(Cl)cc2)cc1`: the pIC50 was below 5.00 against Interstitial collagenase, 6.05 in [1] and 6.01 in data set [2]. Also, in [3], the Ratio IC50 was found to be 0.9.
`CS(=O)(=O)N(C[C@H](O)C(=O)NO)c1ccc(Oc2ccc(Cl)cc2)cc1`: the Ratio IC50 in data set [3] is 7.4.
Turning to `COc1ccc(C#Cc2ccc(N(C[C@H](O)C(=O)NO)S(C)(=O)=O)cc2)cc1`, the values for the pIC50 (on Interstitial collagenase; in data set [1]) were below 5.00 and 7.49, respectively. In addition, the Ratio IC50 in data set [3] amounted to 0.4.
Turning to `CO[C@H](CN(c1ccc(Oc2ccc(C)cc2)cc1)S(C)(=O)=O)C(=O)NO`, in [2], the negative logarithm of the IC50 (pIC50) is 7.89.
On to `CS(=O)(=O)N(C[C@H](O)C(=O)NO)c1ccc(S(=O)(=O)c2ccccc2)cc1`, for which the pIC50 in [1] and in [2] was below 5.00 throughout.
For the compound `Cc1ccc(C#Cc2ccc(N(C[C@H](O)C(=O)NO)S(C)(=O)=O)cc2)cc1`, the negative-log IC50 (pIC50) in data set [1] was 7.33; in data set [2], 7.36. The Ratio IC50 in data set [3] was determined as 1.1.
Turning to `CS(=O)(=O)N(C[C@H](O)C(=O)NO)c1ccc(OCc2ccc(C(F)(F)F)cc2)cc1`, the pIC50 at Interstitial collagenase was below 5.00; in data set [1], 5.54; in data set [2], 5.83. The Ratio IC50 in data set [3] worked out at 1.9.
Turning to `Cc1ccc(Oc2ccc(N(C[C@H](O)C(=O)NO)S(C)(=O)=O)cc2)cc1`, the concentration in [6] peaked (Cmax) at 1.3 µM. The compound further gave a half-life in [7] of 25.8 min. Further, in data set [8], the AUC amounted to 0.18 µg·h/mL. In addition, in data set [9], the Vd was found to be 1.4 L/kg. In data set [10], this compound had a clearance of 2.85 L/h/kg. Besides, the solubility in data set [11] is 0.028 mg/mL (≈ 73.6 µM); in [12], below 0.005 mg/mL.
As to `CS(=O)(=O)N(C[C@H](O)C(=O)NO)c1ccc(Oc2ccccc2)cc1`, the pIC50 in data set [1] was 6.61; in data set [2] it was 7.41. Besides, in data set [3], the Ratio IC50 worked out at 6.3.
`Cc1ccc(Oc2ccc(N(CC(C)(O)C(=O)NO)S(C)(=O)=O)cc2)cc1` (racemic): the figures for the pIC50 (on Interstitial collagenase; in data set [1]; in data set [2]) were below 5.00, 7.70 and 8.26, respectively. In data set [6], this compound displayed a Cmax of 1.5 µM. The figures for the half-life in data set [7], in data set [13] and in data set [14] were 43.2 min, 103 min and 10 min, respectively. For the same compound, the AUC in [8] turned out to be 0.22 µg·h/mL. In data set [9], the Vd turned out to be 1.5 L/kg. Also, in [10], the clearance stood at 2.49 L/h/kg. In addition, the solubility in data set [11] is 0.028 mg/mL (≈ 71 µM); in [12] it was below 0.005 mg/mL.
Consider `Cc1ccc(Oc2ccc(N(C[C@@H](O)C(=O)NO)S(C)(=O)=O)cc2)cc1`, for which the figures for the negative logarithm of the IC50 (pIC50) in data set [1] and in data set [2] were 7.17 and 7.92, respectively.
For the compound `Cc1ccc(Oc2ccc(N(CCC(=O)NO)S(C)(=O)=O)cc2)cc1`, the pIC50 against Interstitial collagenase was below 5.00; in data set [1] it was 7.21; in data set [2] it was 8.18.

As a reminder, the pIC50 is −log10 of the IC50, conventionally taken in molar units. Read a low pIC50 as a high IC50. A word on the inhibition: it is the relative decrease from the control value, in per cent. Higher therefore signals a strong effect. In general, Cmax refers to the peak of the concentration-time curve. As a reminder, the half-life is how long it takes for the measured level to halve. A higher half-life goes with slow decline. In general, AUC refers to concentration integrated over time. Lower therefore signals less exposure. In general, clearance refers to a measure of how efficiently the substance is removed, as volume per time. Lower therefore signals a low capacity for elimination. A word on the solubility: it is the concentration that dissolves in the medium under given conditions. Read a low solubility as a poorly soluble substance.
